# An excerpt weighted towards active compounds, which were near 0.72% of everything screened.
# GSK3 alpha inh: blockers of GSK3A enzyme activity – biochemical, luminescence, cell-free homogeneous, HTS, primary screen; Glycogen synthase kinase-3 alpha (Homo sapiens), P49840; inhibition, % at 10 µM; GSK-3 alpha kinase, ADP-Glo luminescence, 60 min; 320,000 tested, 0.1% active;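 active = more than half of replicates show inhibition above 20%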;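 also: GST-tagged GSK-3 alpha with peptide substrate and 25 µM ATP; 0% = DMSO neutral wells and 100% = GW8510 positive control wells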
# GSK3B inh: human GSK3beta kinase inhibitors, primary screen, biochemical, cell-free homogeneous, HTS; Glycogen synthase kinase-3 beta (Homo sapiens), P49841; GST-GSK3beta kinase, ADP-Glo luminescence, 60 min; hits give low values; activity score (negative = inhibition), % at 10 µM; 300,000 tested, 0.038% active; AID 2097, 2009;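 active = more than half of replicate wells score below -50%, meaning over 50% inhibition versus plate controls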;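 also: 0% = median DMSO wells and -100% = median GW8510 positive control wells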
# Target sequence (P49841 whole entry, looked up): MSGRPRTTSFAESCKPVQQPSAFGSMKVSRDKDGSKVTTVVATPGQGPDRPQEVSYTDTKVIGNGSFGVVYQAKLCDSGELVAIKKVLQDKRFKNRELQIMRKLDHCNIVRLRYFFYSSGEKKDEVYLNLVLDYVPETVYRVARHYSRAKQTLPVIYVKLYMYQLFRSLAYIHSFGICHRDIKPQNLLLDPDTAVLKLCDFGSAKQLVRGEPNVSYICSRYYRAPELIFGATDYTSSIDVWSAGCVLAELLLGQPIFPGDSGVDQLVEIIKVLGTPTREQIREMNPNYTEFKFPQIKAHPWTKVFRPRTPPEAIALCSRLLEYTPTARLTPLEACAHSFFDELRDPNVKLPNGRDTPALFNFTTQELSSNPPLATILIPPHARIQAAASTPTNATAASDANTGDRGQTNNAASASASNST
#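 Assay system: GST-fused GSK3beta enzyme, cell-free / Medium: Tris pH 7.5 buffer with MgCl2, DTT, BSA, heparin / Also added: peptide substrate plus 25 µM ATP (final) / Compound: 10 µM single point / Timing: kinase reaction with compound 60 min at room temperature / Detection: ADP-Glo luminescence / Benchmarks: DMSO neutral wells and GW8510 at 20 µM as positive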
# AI-2 QS modul: Vibrio harveyi AI-2 quorum sensing modulators, primary screen, JMH597 strain, luminescence/OD600 ratio. activity change, % at 7.5 µM. 300,000 tested, 0.4% active. Vibrio harveyi JMH597 AI-2 luminescence/OD600 ratio, 9 h; hits give low values; strain lacks LuxN and CqsS sensors; 0 = neutral-control median; in the data active = activity change below about -75%, passing the limit was not always enough;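 also: luminescence divided by OD600 gain over 9 h not by final OD600 alone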
# PolyA inhibitor: polyadenylation inhibitors in yeast reporter cells, primary screen, luminescence, S. cerevisiae. S. cerevisiae SKY197-pL101 polyadenylation reporter, beta-gal luminescence; efflux-impaired pdr1/pdr3 knockout yeast; score 100 = 6 SD above DMSO. activity score, % at 12 µM. 300,000 tested, 0.02% active;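 active = lowest replicate activity score at least 50, where 100 means six control SD above control mean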;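 also: yeast exposed to compound for 9 h at 30 °C; higher score means more reporter readthrough which indicates perturbed polyadenylation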
# CR mimetic SO: reduction of superoxide in aged yeast, primary screen, HTS; S. cerevisiae aged cells, superoxide DHE fluorescence; hits give low values; superoxide response (% of plate mean), % at 10 µM; 330,000 tested, 0.18% active; AID 2690, 2010;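 active = superoxide response under a set limit, about three screen SD below normal, cut at about 65% in these data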;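 also: yeast aged for seven days with compound at 30 °C before DHE staining; 100% = average MFI of all compound-treated wells on the plate with controls excluded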
# STK33 kinase inh: inhibitors of purified STK33 kinase, primary screen, biochemical, ADP-Glo luminescence, homogeneous, cell-free; inhibition, % at 10 µM; 320,000 tested, 0.073% active; Serine/threonine-protein kinase 33 (Homo sapiens), Q9BYT3; AID 2661, 2010; MBP phosphorylation;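 active = inhibition at or above 25%, using the most active replicate where run in duplicate; inactive = inhibition below 25%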
# The depositor's hits bear a star; i = inactive; · = not tested or not shown.
SMILES,GSK3 alpha inh,GSK3B inh,AI-2 QS modul,PolyA inhibitor,CR mimetic SO,STK33 kinase inh
Cc1cccc(N=c2oc3cc(O)ccc3cc2C(N)=O)c1,56*,0,4,18,92,19
CSCCC(NS(=O)(=O)c1ccccc1F)C(=O)Nc1ccncc1 (stereo not given),1,·,·,·,99,0
COc1ccccc1N=c1oc2cc(O)ccc2cc1C(N)=O,61*,2,25,12,101,37*
CCCCn1c(CN2CCOCC2)nc2c1c(=O)n(C)c(=O)n2C,-1,-2,27,6,99,-2
Cc1ncc(CO)c(/C=N/NC(=S)Nc2ccc(Cl)c(Cl)c2)c1O,5,-23,-210*,-16,75,2
CS(=O)(=O)N1CCN(c2ccccc2NC(=O)c2ccc(Br)o2)CC1,53*,2,19,19,92,23
CCOC(=O)c1ccc(NC(=O)Cn2ncc(Cl)c(Cl)c2=O)cc1,-4,0,-96*,-2,100,-3
CCC(O)CNc1nc(SC)nc2sc3c(c12)CCN(C)C3 (stereo not given),88*,0,16,3,90,9
O=C(NCC1CCCO1)C(=O)N/N=C/c1ccc(O)c(Cl)c1 (stereo not given),0,1,10,-9,104,-1
CCN(CC)CCN1C(=O)C(O)=C(C(C)=O)C1c1ccccc1[N+](=O)[O-] (stereo not given),-2,1,23,-16,94,-2
Nc1nc(N)nc(-c2cc(O)ccc2O)n1,66*,·,·,·,117,70*
CCOC(=O)N1CCC(=NNC(=O)Cn2ccc(C(F)(F)F)n2)CC1,-1,1,17,13,96,-1
Cc1cc(C)cc(-c2nnc(SCc3ccc(C(=O)O)cc3)o2)c1,-5,0,48,-9,131,1
Clc1ccc(-c2noc(CCCOc3ccccc3)n2)cc1,-4,3,18,3,106,0
O=C(c1ccc2c3n(nc2c1)-c1ccccc1CO3)N1CCOCC1,51*,-23,6,-14,100,43*
O=C(NNC(=S)NC(=O)c1cccs1)c1ccc(O)cc1,·,0,-34,·,100,1
Nc1cc(S(=O)(=O)Nc2ccc(Br)cc2)ccc1Cl,-4,-1,-76*,-1,75,0
Cc1cc(N2CCN(C)CC2)nc2ccc(NC(=O)c3ccc(Br)o3)cc12,0,-5,19,5,107,34*
c1ccc(Nc2nc(-c3ccccc3)nc3ccccc23)cc1,0,2,21,-5,96,-1
Nc1cc([N+](=O)[O-])ccc1Nc1ccc(O)cc1,2,0,1,-4,63*,0
CNC(=O)c1nnsc1S(=O)(=O)c1ccc(Cl)cc1,·,3,-95*,-23,·,·
CCNc1nc(N)nc(-c2cc(Cl)ccc2O)n1,72*,-73*,-13,-35,100,75*
Cc1nc(-c2ccc([N+](=O)[O-])cc2)sc1C(=O)O,1,1,-31,21,82,1
COc1ccccc1NS(=O)(=O)c1ccccc1C#N,-1,4,10,-3,125,1
Cc1ccc(C(=O)Nc2ccc(O)cc2C(=O)O)cc1,-1,-9,-7,0,103,2
SMILES,GSK3 alpha inh,GSK3B inh,AI-2 QS modul,PolyA inhibitor,CR mimetic SO,STK33 kinase inh
COc1ccc(NC(=O)NCc2ccncc2)cc1,0,2,41,-8,98,0
Cc1ncn(-c2ccccc2)c1-c1ccccc1,-5,1,1,-12,102,0
COc1ccc(-c2ccc(=O)n(Cc3ccccc3)n2)cc1,1,-2,-1,-23,115,1
COc1ccc2cc(C(=O)N/N=C/c3sc4ccccc4c3O)ccc2c1,-3,0,21,2,103,-1
Cc1cc(C(=O)NNC(=O)c2ccc(Cl)c(S(N)(=O)=O)c2)c(C)o1,-2,·,·,·,97,0
Fc1cccc(Cl)c1CSc1nnc(-c2ccncc2)o1,57*,-34,3,-17,96,2
CC(NC(=O)c1ccc(N)cc1)c1ccccc1 (stereo not given),·,3,1,23,i,2
COc1ccc(CC(=O)Nc2ccc(S(=O)(=O)Nc3cc(C)on3)cc2)cc1,0,-2,-92*,-11,104,-2
Cc1c(Br)c(-c2n[nH]c(=S)n2Cc2ccco2)nn1C,-1,1,9,11,89,0
CCC(=O)NC(=S)Nc1ccccc1F,-2,2,16,2,106,-1
CCCCC(CC)CO (stereo not given),·,·,·,·,86,·
Cc1cc(C=C2C(=O)c3ccccc3C2=O)c(C)n1-c1ccc(C(=O)O)cc1,2,0,29,-8,107,32*
Cc1cccc(C(=O)NC(=S)NNC(=O)Cc2ccccc2)c1,-3,2,-91*,-38,129,-1
CN(C(=O)CSCC(=O)Nc1ccc(Cl)cc1)C1CCCCC1,-2,·,·,·,107,-1
Cc1ccc(Sc2ncccc2C(=O)O)cc1C,-2,0,-86*,-1,118,-1
c1nc(N2CCCC2)c2[nH]cnc2n1,14,-1,48,27,85,31*
Cc1ccc2nc(Cl)c(CNCc3ccccc3)cc2c1,·,0,-82*,3,84,-2
Cc1ccc(Cc2nc(-c3ccncc3)no2)cc1,-1,0,-48,-8,94,-1
NC1=C(Br)C(=O)c2ccccc2C1=O,1,1,-90*,7,151,1
C=CCNc1nc(N)c(C(=O)c2ccc3c(c2)OCO3)s1,79*,·,·,·,88,2
COc1cc(-c2nnc(SCc3ccccc3Cl)o2)cc(OC)c1OC,-1,1,15,6,101,-1
